Measurements: ChEMBL document CHEMBL3804796, “Discovery of Novel 3,3-Disubstituted Piperidines as Orally Bioavailable, Potent, and Efficacious HDM2-p53 Inhibitors” (ACS Med Chem Lett, 2016)
≈ marks a conversion by molar mass, not a printed value.

What was measured:
[1] = biological target: T1, Tumour suppressor p53/oncoprotein Mdm2 (Homo sapiens, UniProt Q00987); assay: Inhibition of human recombinant His-tagged MDM2 (1 to 118 residues) interaction with FAM-tagged p53-based peptide (unknown origin) incubated for 15 mins by fluorescence polarization assay; type: protein assay
T1 sequence (P04637 whole entry, the tested form may be a part): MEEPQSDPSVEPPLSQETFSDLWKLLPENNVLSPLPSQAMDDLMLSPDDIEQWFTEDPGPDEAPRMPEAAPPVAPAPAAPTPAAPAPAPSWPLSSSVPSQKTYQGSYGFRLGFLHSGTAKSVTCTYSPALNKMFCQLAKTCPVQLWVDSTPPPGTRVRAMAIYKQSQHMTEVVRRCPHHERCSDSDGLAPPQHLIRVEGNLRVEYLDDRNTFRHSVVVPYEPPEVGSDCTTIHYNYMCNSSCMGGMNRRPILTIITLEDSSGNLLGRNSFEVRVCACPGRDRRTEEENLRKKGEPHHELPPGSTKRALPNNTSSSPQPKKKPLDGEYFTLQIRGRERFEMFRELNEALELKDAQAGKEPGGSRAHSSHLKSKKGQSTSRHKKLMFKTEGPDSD
T1 sequence (Q00987 whole entry, the tested form may be a part): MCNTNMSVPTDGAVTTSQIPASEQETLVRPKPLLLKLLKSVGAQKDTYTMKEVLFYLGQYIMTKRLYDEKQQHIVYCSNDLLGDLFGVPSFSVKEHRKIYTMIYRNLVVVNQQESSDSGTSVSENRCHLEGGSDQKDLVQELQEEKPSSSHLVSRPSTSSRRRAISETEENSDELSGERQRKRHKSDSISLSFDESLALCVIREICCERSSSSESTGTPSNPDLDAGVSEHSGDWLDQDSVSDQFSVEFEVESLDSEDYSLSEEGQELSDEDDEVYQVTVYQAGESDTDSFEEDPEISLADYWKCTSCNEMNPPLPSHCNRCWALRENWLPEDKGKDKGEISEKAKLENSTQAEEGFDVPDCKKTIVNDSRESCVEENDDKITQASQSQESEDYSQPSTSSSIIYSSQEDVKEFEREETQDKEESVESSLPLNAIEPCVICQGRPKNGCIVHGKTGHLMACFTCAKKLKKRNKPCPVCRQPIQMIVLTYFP

[2] = Antiproliferative activity against human SJSA1 cells expressing wild type p53 after 72 hrs by CellTitre-Glo assay; settings: SJSA-1, 72 h
[3] = tested on: A2780; assay: Antitumor activity against human A2780 cells xenografted in nude mouse harboring wild type p53 assessed as tumor growth inhibition at 40 mg/kg, ip once weekly for 15 days relative to control; settings: 360 h, read-out: TGI
[4] = Solubility of compound in pH 7.4 phosphate buffer; type: physicochemical
[5] = tested on: Canis familiaris; assay: Dose normalized AUC (0 to 24 hrs) in dog at 1 mg/kg, po administered as single dose; type: ADME, organism-based, Canis lupus familiaris; settings: in vivo
Summary of the method: (§1)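 Single oral dose of 1 mg/kg. Vehicle was 20% HPBCD for mouse and 0.4% HPMC for dog and monkey. Plasma AUC over 0–24 h, dose-normalized, reported in μM·h.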

[6] = Intrinsic clearance in human liver microsomes; type: ADME; settings: read-out: CLH
[7] = tested on: SJSA-1; assay: Induction of apoptosis in human SJSA1 cells assessed as caspase 3/7 activation; type: functional, cell-based
[8] = Antiproliferative activity against human HCT116 cells expressing wild type p53 after 72 hrs by CellTitre-Glo assay; type: functional, cell-based; settings: HCT-116, 72 h
Summary of the method: (§2)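 Cancer cell lines of known p53 coding-region status (checked by direct sequencing) were exposed to the compound for 72 h. Viability was read with CellTiter-Glo, and the IC50 was taken from these readings.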

[9] = tested on: SK-UT-1; assay: Antiproliferative activity against human SK-UT-1 cells harboring mutant p53 after 72 hrs by CellTitre-Glo assay; type: functional, cell-based; settings: SK-UT-1, 72 h; summary of the method: as §2
[10] = tested on: Rhesus monkey; assay: Dose normalized AUC (0 to 24 hrs) in monkey at 1 mg/kg, po administered as single dose; type: ADME, organism-based, Macaca mulatta; settings: in vivo; summary of the method: as §1
[11] = Antiproliferative activity against p53 null human H1299 cells after 72 hrs by CellTitre-Glo assay; type: functional, cell-based; settings: NCI-H1299, 72 h; summary of the method: as §2
[12] = biological target: T1, Tumour suppressor p53/oncoprotein Mdm2; assay: Inhibition of MDM2/p53 interaction in human HCT116 cells assessed as activation of p53 transcription by luciferase reporter gene assay; type: cell-based, HCT-116
Summary of the method: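 p53 transcriptional activation measured in HCT116 cells with a p53 response element–driven luciferase reporter (P53RE-Luc).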

[13] = tested on: Mus musculus; assay: Dose normalized AUC (0 to 24 hrs) in mouse at 1 mg/kg, po administered as single dose; type: ADME, organism-based; settings: in vivo; summary of the method: as §1
[14] = Permeability from apical to basolateral side in human Caco2 cells; type: ADME, cell-based; settings: Caco-2, read-out: permeability
[15] = tested on: A549; assay: Antitumor activity against human A549 cells xenografted in nude mouse assessed as tumor growth inhibition at 20 mg/kg, ip once weekly for 30 days relative to control; type: functional; settings: 720 h, read-out: TGI
Summary of the method: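 Mice bearing A549 NSCLC xenografts. The test agent was given orally, either daily or intermittently (daily for 3 days, then 4 days off). Paclitaxel was given at 20 mg/kg ip weekly, alone or in combination. Read-out was tumor growth inhibition.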

[16] = Oral bioavailability in mouse at 20 mg/kg; type: ADME, organism-based; settings: in vivo
[17] = AUC in mouse at 20 mg/kg, po or 2 mg/kg, iv; type: ADME, organism-based; settings: in vivo

| Compound | IC50 [1] | IC50 [2] | also measured |
| --- | --- | --- | --- |
| CCC[C@H]1N(C(=O)c2cnccc2C(F)(F)F)CCC[C@@]1(Oc1csc(C(F)(F)F)c1)C(=O)N1CCN(c2ccccc2OCC(C)(C)C(=O)O)CC1 | 0.004 µM | 0.26 µM | – |
| CCC[C@@H]1N(C(=O)c2cnccc2C(F)(F)F)CCC[C@]1(Oc1cc(C(F)(F)F)n(C)n1)C(=O)N1CCN(c2ccccc2OCCO)CC1 (racemic) | 6.3 µM | – | – |
| CCC[C@H]1N(C(=O)c2cnccc2C(F)(F)F)CCC[C@@]1(Oc1cc(I)cs1)C(=O)N1CCN(c2ccccc2OCCO)CC1 (racemic) | 0.09 µM | – | – |
| CCC[C@@H]1N(C(=O)c2cnccc2C(F)(F)F)CCC[C@]1(Oc1csc(C(F)(F)C(F)(F)F)c1)C(=O)N1CCN(c2ccccc2OCCO)CC1 (single isomer, unassigned) | 0.025 µM | 1.1 µM | – |
| CCC[C@@H]1N(C(=O)c2cnccc2C(F)(F)F)CCC[C@]1(Oc1csc(C(F)(F)F)c1)C(=O)N1CCN(c2ccccc2OCC2(CC(=O)O)CC2)CC1 (single isomer, unassigned) | 0.033 µM | – | – |
| CCC[C@@H]1N(C(=O)c2cnccc2C(F)(F)F)CCC[C@]1(Oc1nc(C(F)(F)F)cs1)C(=O)N1CCN(c2ccccc2OCCO)CC1 (racemic) | 1.1 µM | – | – |
| COc1ccc(C2=N[C@@H](c3ccc(Cl)cc3)[C@@H](c3ccc(Cl)cc3)N2C(=O)N2CCNC(=O)C2)c(OC(C)C)c1 [NUTLIN-3] | – | 1.9 µM | – |
| CCC[C@@H]1N(C(=O)c2cnccc2C(F)(F)F)CCC[C@]1(Oc1cc(C(F)(F)F)cs1)C(=O)N1CCN(c2ccccc2OCCO)CC1 (racemic) | 0.17 µM | – | – |
| CCC[C@H]1N(C(=O)c2cnccc2C(F)(F)F)CCC[C@@]1(Oc1cc(C(F)(F)F)sc1C)C(=O)N1CCN(c2ccccc2OCCO)CC1 | 0.47 µM | – | – |
| COCCOc1ccccc1N1CCN(C(=O)[C@]2(Oc3ccc(C(F)(F)F)cc3)CCCN(C(=O)c3cnccc3C(F)(F)F)[C@@H]2CCO)CC1 | – | 0.53 µM | – |
| CC(=O)O[C@@]12CO[C@@H]1C[C@H](O)[C@@]1(C)C(=O)[C@H](O)C3=C(C)[C@@H](OC(=O)[C@H](O)[C@@H](NC(=O)OC(C)(C)C)c4ccccc4)C[C@@](O)([C@@H](OC(=O)c4ccccc4)[C@H]21)C3(C)C [DOCETAXEL ANHYDROUS] | – | – | inhibition in vivo at 40 mg/kg [3]: 53% |
| C=CC[C@H]1N(C(=O)c2cnccc2C(F)(F)F)CCC[C@@]1(Oc1cc(C2CC2)cs1)C(=O)N1CCN(c2ccccc2OCCCC(=O)O)CC1 | 3.5 µM | – | – |
| CCC[C@H]1N(C(=O)c2cnccc2C(F)(F)F)CCC[C@@]1(Oc1csc(C(F)(F)F)c1)C(=O)N1CCN(c2ccccc2OC(C)(C)CO)CC1 | 0.025 µM | 1.1 µM | – |
| CCC[C@@H]1N(C(=O)c2cnccc2C(F)(F)F)CCC[C@]1(Oc1csc(C(F)(F)F)c1)C(=O)N1CCN(c2ccccc2OCCO)CC1 (single isomer, unassigned) | 0.015 µM | 0.18 µM | solubility [4]: 10 µM (≈ 7.15 µg/mL); AUC/dose [5]: 0.2 µM·h; CLint scaled [6]: 14 mL/min/kg; IC50 [7]: 0.3 µM; IC50 [8]: 0.39 µM; IC50 [9]: > 17 µM; AUC/dose [10]: 0.3 µM·h; IC50 [11]: > 17 µM; EC50 [12]: 0.4 µM; AUC/dose [13]: 2 µM·h |
| CCC[C@H]1N(C(=O)c2cnccc2C(F)(F)F)CCC[C@@]1(Oc1csc(C(F)(F)F)c1Cl)C(=O)N1CCN(c2ccccc2OCCO)CC1 | 0.13 µM | – | – |
| COc1ccccc1N1CCN(C(=O)C2(Oc3ccc(C(F)(F)F)cc3)CCCN(C(=O)c3cnccc3C(F)(F)F)C2)CC1 (stereo not given) | – | 5.5 µM | – |
| CCC[C@H]1N(C(=O)c2cnccc2C(F)(F)F)CCC[C@@]1(Oc1csc(C(F)(F)F)c1)C(=O)N1CCN(c2ccccc2OCCCCC(=O)O)CC1 | 0.007 µM | 0.17 µM | – |
| CCC[C@@H]1N(C(=O)c2cnccc2C(F)(F)F)CCC[C@]1(Oc1csc(C(F)(F)F)c1)C(=O)N1CCN(c2ccccc2OCC(=O)NC)CC1 (single isomer, unassigned) | 0.004 µM | 0.11 µM | solubility [4]: 12 µM (≈ 8.9 µg/mL); AUC/dose [5]: 0.2 µM·h; Papp A→B [14]: 18.1 ×10⁻⁶ cm/s; CLint scaled [6]: 13 mL/min/kg; IC50 [7]: 0.3 µM; IC50 [8]: 0.47 µM; IC50 [9]: > 10 µM; AUC/dose [10]: 0.3 µM·h; IC50 [11]: > 17 µM; EC50 [12]: 0.4 µM; AUC/dose [13]: 2 µM·h |
| CCC[C@H]1N(C(=O)c2cnccc2C(F)(F)F)CCC[C@@]1(Oc1csc(C(F)(F)F)c1)C(=O)N1CCN(c2ccccc2OC(C)(C)C(=O)O)CC1 | 0.011 µM | 0.08 µM | – |
| CCC[C@H]1N(C(=O)c2cnccc2C(F)(F)F)CCC[C@@]1(Oc1csc(C(F)(F)F)c1C)C(=O)N1CCN(c2ccccc2OCCO)CC1 | 0.058 µM | – | – |
| CCC[C@H]1N(C(=O)c2cnccc2C(F)(F)F)CCC[C@@]1(Oc1csc(C(F)(F)F)c1)C(=O)N1CCN(c2ccccc2OCC(C)(C)O)CC1 | 0.023 µM | 0.6 µM | – |
| CCC[C@H]1N(C(=O)c2cnccc2C(F)(F)F)CCC[C@@]1(Oc1cccs1)C(=O)N1CCN(c2ccccc2OCCO)CC1 (racemic) | 2.9 µM | – | – |
| CCC[C@@H]1N(C(=O)c2cnccc2C(F)(F)F)CCC[C@]1(Oc1csc(C(F)(F)F)c1)C(=O)N1CCN(c2ccccc2OCCC(C)(C)C(=O)O)CC1 (single isomer, unassigned) | 0.01 µM | 0.28 µM | – |
| CC(=O)O[C@H]1C(=O)[C@@]2(C)[C@H]([C@H](OC(=O)c3ccccc3)[C@]3(O)C[C@H](OC(=O)[C@H](O)[C@@H](NC(=O)c4ccccc4)c4ccccc4)C(C)=C1C3(C)C)[C@]1(OC(C)=O)CO[C@@H]1C[C@@H]2O [PACLITAXEL] | – | – | inhibition in vivo at 20 mg/kg [15]: 54% |
| CCC[C@H]1N(C(=O)c2cnccc2C(F)(F)F)CCC[C@@]1(Oc1csc(C(F)(F)F)c1)C(=O)N1CCN(c2ccccc2OCC(=O)O)CC1 | 0.002 µM | 1.1 µM | Papp A→B [14]: 0.7 ×10⁻⁶ cm/s; AUC/dose [13]: 0.02 µM·h |
| CCC[C@@H]1N(C(=O)c2cnccc2C(F)(F)F)CCC[C@]1(Oc1ccc(C(F)(F)F)cc1)C(=O)N1CCN(c2ccccc2OCCO)CC1 (single isomer, unassigned) | 0.04 µM | 0.46 µM | bioavailability [16]: 92%; Papp A→B [14]: 9.9 ×10⁻⁶ cm/s; CLint scaled [6]: 23 mL/min/kg; AUC [17]: 8.7 µM·h; AUC/dose [13]: 1.2 µM·h |
